Screening data from PubChem BioAssay.
Compounds with a hit are over-represented: about 9.6% of the library has one in this group of screens.
bCat KO growth: beta-catenin-lacking colon tumor cell growth suppression; 140,000 compounds, 1.5% hits; viability, % at 10 µM; HCT116 beta-catenin knockout viability, CellTiter-Glo, 60 h; active compounds read low; AID 818;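 active means viability at or under a set limit, the compound median less 4 SD, cut at about 6% in these data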;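 further: 0% = Hyamine 1622 control at 20 µM and 100% = untreated cell control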
HCT116 PTEN-null: PTEN-deleted cell growth suppression; HCT116 PTEN-null viability, CellTiter-Glo, 60 h; active compounds read low; viability, % at 10 µM; 140,000 compounds, 1.2% hits;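 active means viability at or below a set limit, 4 SD under the median of all tested compounds, cut at about 3.7% in these data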;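 further: PTEN knockout HCT116 line with beta catenin targeted HCT116 as companion control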
PMI activator: activators of human phosphomannose isomerase | P34949 | purified human PMI, coupled resazurin fluorescence, 20 min; active compounds read high; 1 = vehicle control, 0 substrate-free wells | activation factor at 20 µM | 190,000 compounds, 0.005% hits | AID 1214;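 active means activation factor of 2 or more at 20 µM, relative to plate controls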
Target sequence (P34949 whole entry, looked up): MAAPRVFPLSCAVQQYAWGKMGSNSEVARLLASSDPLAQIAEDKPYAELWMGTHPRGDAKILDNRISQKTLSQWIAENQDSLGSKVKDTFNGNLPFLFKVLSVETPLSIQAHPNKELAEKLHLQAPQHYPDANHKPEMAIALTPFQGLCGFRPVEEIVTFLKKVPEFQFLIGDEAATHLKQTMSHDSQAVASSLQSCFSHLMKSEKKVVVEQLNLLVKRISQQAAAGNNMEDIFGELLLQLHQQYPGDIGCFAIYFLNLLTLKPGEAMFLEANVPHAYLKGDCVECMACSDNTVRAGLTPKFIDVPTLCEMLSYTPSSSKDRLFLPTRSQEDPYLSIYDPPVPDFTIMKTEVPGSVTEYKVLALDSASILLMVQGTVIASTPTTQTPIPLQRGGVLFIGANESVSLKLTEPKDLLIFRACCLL
Lmaj promast: inhibitors of Leishmania major promastigote growth. Leishmania major promastigotes, resazurin fluorescence viability. inhibition, % at 10 µM. 200,000 compounds, 9% hits. AID 1063; in the data active means inhibition above about 50%;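 further: promastigotes grown with compound for 44 hours at 28 °C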
PMI act hi M6P: PMI (human) activation, high substrate | P34949 | coupled PMI enzyme assay, resazurin fluorescence, 20 min; active compounds read high; 1 = untreated enzyme, 0 = substrate-free blank | activation factor at 20 µM | 190,000 compounds, 0.34% hits | AID 1216;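 active means activation factor of 2 or more at 20 µM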
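Material: human phosphomannose isomerase with PGI, G6PDH, diaphorase coupling enzymes; amount: PMI at 15 ng/mL final; also added: Mannose-6-phosphate 1.0 mM (near-saturating) plus 0.22 mM NADP+; incubation: enzyme reaction with compound 20 min at room temperature; signal: resorufin fluorescence (Ex 544/Em 590 nm) from resazurin via diaphorase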
* marks the source's active call; other numbers are inactive results.

Cc1cc(C)n(C(CC(=O)O)C(=O)O)n1 (stereo not drawn) was read as bCat KO growth 93, HCT116 PTEN-null 98, PMI activator 1, Lmaj promast -6 and PMI act hi M6P 1.1.
`CCOc1ccc(-c2n[nH]c(C)c2-c2ccccc2OC)c(O)c1` gave bCat KO growth 28, HCT116 PTEN-null 25, PMI activator 1, Lmaj promast 16 and PMI act hi M6P 1.
CCNC(=O)/C(C#N)=C/c1c(N2CCOCC2)nc2ccccn2c1=O was read as bCat KO growth 87, HCT116 PTEN-null 92, PMI activator 1, Lmaj promast -5 and PMI act hi M6P 1.
For CN(C)C(=O)CCC(=O)N1CCCC(C(=O)c2ccc3c4c(cccc24)CC3)C1 (stereo not drawn) the results were PMI activator 0.9, Lmaj promast 6 and PMI act hi M6P 0.9.
CCN(CC)C(=O)Cn1cc(SCC(=O)NC)c2ccccc21 was read as PMI activator 1.1, Lmaj promast -4 and PMI act hi M6P 1.
For COc1cc2c(C#N)c(N3CCc4ccccc4C3)nc(N)c2c(N)n1 the results were bCat KO growth 19, HCT116 PTEN-null 28, PMI activator 0.4, Lmaj promast 54* and PMI act hi M6P 0.4.
Screening O=C(NCC(c1cccs1)N1CCOCC1)c1ccc(Cl)c([N+](=O)[O-])c1 (stereo not drawn) returned bCat KO growth 32, HCT116 PTEN-null 31, PMI activator 1, Lmaj promast -3 and PMI act hi M6P 0.9.
`N#Cc1c(C(F)(F)F)cc(=O)[nH]c1SCC(=O)O` gave PMI activator 1.1, Lmaj promast -7 and PMI act hi M6P 1.
For COc1ccc(/C=C2\SC(c3ccc(C)cc3)=NC2=O)cc1OC the results were bCat KO growth 89, HCT116 PTEN-null 92, PMI activator 0.9, Lmaj promast 4 and PMI act hi M6P 1.
Screening N#Cc1cc(NC2CCCC2)c([N+](=O)[O-])cc1C#N returned bCat KO growth 89, HCT116 PTEN-null 82, PMI activator 0.9, Lmaj promast 61* and PMI act hi M6P 1.
Cc1cc(C)cc(NC(=S)NCCN(C2CCCCC2)C2CCCC2)c1 was read as PMI activator 1, Lmaj promast 63* and PMI act hi M6P 1.
BrC(=C\c1ccccc1)/C=N/N1CCN(Cc2ccccc2)CC1 was read as bCat KO growth 76, HCT116 PTEN-null 77, PMI activator 0.9, Lmaj promast 53* and PMI act hi M6P 0.9.
`O=C1NC(Nc2nccs2)(C(F)(F)F)C(=O)N1CCc1ccccc1` (stereo not drawn) gave bCat KO growth 109, HCT116 PTEN-null 88, PMI activator 1.2, Lmaj promast 1 and PMI act hi M6P 1.
Screening COc1cc(C(=O)CCN2CCC(c3ccccc3)C2)cc(OC)c1OC (stereo not drawn) returned bCat KO growth 76, HCT116 PTEN-null 90, PMI activator 0.7, Lmaj promast 81* and PMI act hi M6P 0.7.
`CCCc1cc(=O)[nH]c(SC(CC)C(=O)Nc2ccccc2C#N)n1` (stereo not drawn) gave bCat KO growth 95, HCT116 PTEN-null 109, PMI activator 1, Lmaj promast -15 and PMI act hi M6P 1.
`Cc1ccc(C(=O)CN(C(=O)c2ccc(Cl)c(Cl)c2)N2C(=O)C3C4C=CC(C4)C3C2=O)cc1` (stereo not drawn) gave bCat KO growth 87, HCT116 PTEN-null 92, PMI activator 0.7, Lmaj promast 6 and PMI act hi M6P 0.8.
For CN(C)CCNC(=O)/C(=C/c1ccc(-c2cccc([N+](=O)[O-])c2)o1)NC(=O)c1ccccc1 the results were bCat KO growth 39, HCT116 PTEN-null 29, PMI activator 1, Lmaj promast 46 and PMI act hi M6P 1.
For Cc1cc2c(cc1C)C(c1ccccc1Br)CC(=O)N2 (stereo not drawn) the results were bCat KO growth 71, HCT116 PTEN-null 72, PMI activator 1, Lmaj promast 99* and PMI act hi M6P 0.9.
Screening C=C(C)c1cccc(C(C)(C)NC(=O)N2CCCC(C)C2)c1 (stereo not drawn) returned bCat KO growth 85, HCT116 PTEN-null 78, PMI activator 0.9, Lmaj promast 13 and PMI act hi M6P 0.9.
Screening COC(=O)c1ccc(C2N=C(c3cccs3)CC(c3ccccc3O)N2)cc1 (stereo not drawn) returned PMI activator 0.9, Lmaj promast 36 and PMI act hi M6P 1.
For N#CCSc1nc2c(sc(=S)n2Cc2ccco2)c(=O)n1-c1ccc(F)cc1 the results were bCat KO growth 23, HCT116 PTEN-null 22, PMI activator 0.9, Lmaj promast 96* and PMI act hi M6P 0.9.
